Converted amounts (≈) assume the structure as drawn. The source made the active and inactive calls.

In assay [1] the test system is Cryptococcus neoformans. Put plainly: Antifungal activity against Cryptococcus neoformans ATCC 90112. In kind it is functional.
Assay [2] has as its system Candida albicans. Put plainly: Antifungal activity against Candida albicans ATCC 10231. In kind it is functional.
Assay [3] deals with T1, Phospholipase B (Cryptococcus neoformans, UniProt Q9P8P2).
T1 sequence (Q9P8P2 whole entry): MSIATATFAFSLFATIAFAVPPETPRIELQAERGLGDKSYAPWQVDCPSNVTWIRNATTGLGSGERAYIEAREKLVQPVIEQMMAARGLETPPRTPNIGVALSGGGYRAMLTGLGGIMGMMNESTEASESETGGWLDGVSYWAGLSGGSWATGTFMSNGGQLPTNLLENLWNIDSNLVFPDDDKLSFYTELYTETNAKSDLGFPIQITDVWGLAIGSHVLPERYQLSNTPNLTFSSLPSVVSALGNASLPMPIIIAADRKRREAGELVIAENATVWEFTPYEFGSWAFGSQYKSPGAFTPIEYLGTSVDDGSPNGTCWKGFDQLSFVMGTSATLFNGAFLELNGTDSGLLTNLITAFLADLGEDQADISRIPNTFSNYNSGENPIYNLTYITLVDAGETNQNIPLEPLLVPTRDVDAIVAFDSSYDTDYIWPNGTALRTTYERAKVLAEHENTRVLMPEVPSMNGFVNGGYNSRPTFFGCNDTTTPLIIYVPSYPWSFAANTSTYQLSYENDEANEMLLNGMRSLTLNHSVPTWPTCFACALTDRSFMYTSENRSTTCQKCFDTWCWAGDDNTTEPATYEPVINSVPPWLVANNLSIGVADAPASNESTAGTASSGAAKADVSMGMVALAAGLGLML
In words: Inhibition of Cryptococcus neoformans H99 PLB1activity. The essentials: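 Secreted enzyme from C. neoformans var. grubii H99 grown 72 h on SDA at 30 °C; cells washed and held 24 h at 37 °C in imidazole buffer pH 5.5, and the cell-free supernatant was used. Radiometric assay at 37 °C, pH 4.0 imidazole acetate, with 1 µg protein, 800 µM DPPC plus [14C]DPPC, for 22 min. Lipids were separated by TLC. Compounds at 0.25–250 µM in triplicate, with inhibition relative to the inhibitor-free control.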

Assay [4] has as its target Phospholipase A2, major isoenzyme (Sus scrofa) (UniProt P00592). In words: Inhibition of porcine pancreatic PLA2 activity at 250 uM. The essentials:
(§1)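 Porcine pancreatic PLA2 was diluted in 10 mM Tris/HCl with 10 mM CaCl2, pH 8.2. It was run in the same radiometric assay as the fungal enzyme at 37 °C, using 800 µM DPPC with [14C]DPPC, for a 1 h reaction. Compounds were tested at 250, 25, 2.5 and 0.25 µM final, and inhibition was relative to the inhibitor-free control.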

Assay [5] shares this target. Put plainly: Inhibition of porcine pancreatic PLA2 activity at 25 uM and below. In outline:
as §1

Assay [6] has as its system RBCs. In words: Hemolytic activity as a measure of cytotoxicity against human red blood cells at 350 uM. In kind it is functional, Erythrocyte.
The test system of assay [7] is RBCs. Put plainly: Hemolytic activity as a measure of cytotoxicity against human red blood cells at 175 uM. In kind it is functional, Erythrocyte.
Assay [8] relates to RBCs. In words: Hemolytic activity as a measure of cytotoxicity against human red blood cells at 87.5 uM. In kind it is functional, Erythrocyte.
Assay [9] has as its system RBCs. Put plainly: Hemolytic activity as a measure of cytotoxicity against human red blood cells at 35 uM. In kind it is functional, Erythrocyte.
The subject of assay [10] is RBCs. In words: Hemolytic activity as a measure of cytotoxicity against human red blood cells at 3.5 uM. In kind it is functional, Erythrocyte.
The subject of assay [11] is Aspergillus flavus. In words: Antifungal activity against Aspergillus flavus ATCC 204 304. In kind it is functional.
In assay [12] the test system is Lomentospora prolificans. Put plainly: Antifungal activity against Scedosporium prolificans 1-003-040. In kind it is functional.
Assay [13] relates to Scedosporium boydii. Put plainly: Antifungal activity against Scedosporium apiospermum 1-003-056. In kind it is functional.
The subject of assay [14] is Aspergillus fumigatus. In words: Antifungal activity against Aspergillus fumigatus ATCC 204 305. In kind it is functional.
For assay [15], the system named is Aspergillus terreus. Put plainly: Antifungal activity against Aspergillus terreus ATCC 03-232-378. In kind it is functional.
In assay [16] the test system is Fusarium solani. Put plainly: Antifungal activity against Fusarium solani 04-132-4207. In kind it is functional.
The mark [17] stands for this setting: Cryptococcus neoformans, ATCC 90112, read-out: MIC.
Setting [18] is: Candida albicans, ATCC 10231, read-out: MIC.

Phospholipase A2, major isoenzyme (Sus scrofa), sequence (P00592 23-146 limits assumed): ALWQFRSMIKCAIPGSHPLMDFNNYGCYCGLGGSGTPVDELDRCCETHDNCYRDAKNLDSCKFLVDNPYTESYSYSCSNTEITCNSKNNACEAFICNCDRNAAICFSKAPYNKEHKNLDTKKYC

Broadly, the MIC is the smallest concentration in the dilution series that meets the test's criterion for growth inhibition. One may read the IC50 as the concentration needed to halve the response being measured. Low values mean greater potency, high ones weaker potency. For orientation: inhibition means the change of the read-out against control, counted positive when it falls. For the compound `CCCCCC[N+](CCCCCC)(CCCCCC)CCCCCCCCCCCC[N+](CCCCCC)(CCCCCC)CCCCCC`, the figures for the MIC in assay [1] (setting [17]) and in [2] (setting [18]) were 17.5 µM and 8.8 µM, respectively. For the same compound, the half-maximal inhibitory concentration (IC50) in assay [3] worked out at 7.5 µM. This compound gave an inhibition in [4] of 90%. The inhibition entry in [5] is “inactive”.

Consider `C[N+](C)(C)CCCCCCCCCC[N+](C)(C)C.[Br-].[Br-]` [DECAMETHONIUM BROMIDE], for which the minimal inhibitory concentration (MIC) in assay [1] (setting [17]) and in assay [2] (setting [18]) was no less than 350 µM in each case. The concentration for half-maximal inhibition (IC50) in assay [3] is greater than 250 µM. Moreover, the Activity in assay [6], in assay [7], in assay [8], in assay [9] and in [10] was 0% throughout.

In the case of `CCCCCCCC[N+](CCCCCCCC)(CCCCCCCC)CCCCCCCCCCCC[N+](CCCCCCCC)(CCCCCCCC)CCCCCCCC`, the MIC in assay [1] (setting [17]) was 35 µM; in assay [2] (setting [18]), 100 µM. For the same compound, the half-inhibitory concentration (IC50) in assay [3] was greater than 250 µM.

Regarding `CC(C)CC[N+](CCCCCCCCCCCC[N+](CCC(C)C)(CCC(C)C)CCC(C)C)(CCC(C)C)CCC(C)C.[Cl-].[Cl-]`, the MIC in [1] (setting [17]) is 4.4 µM; in [2] (setting [18]), 2.2 µM. In addition, the half-maximal inhibitory concentration (IC50) in [3] is greater than 7.5 µM. In assay [4], this compound returned an inhibition of 90%. The Activity in assay [6] turned out to be 100%; in assay [7], 30%; in [8] it was 4%; in [9] it was 0%; in [10] it was 0%. Further, the inhibition result in assay [5] is “inactive”.

Regarding `C[N+]1(CCCCCCCCCCCC[N+]2(C)CCCC2)CCCC1`, the MIC in assay [1] (setting [17]) and in assay [2] (setting [18]) was 175 µM each time. For the same compound, the half-inhibitory concentration (IC50) in assay [3] is greater than 250 µM.

Consider `CCC[N+](CCC)(CCC)CCCCCCCCCCCC[N+](CCC)(CCC)CCC`, for which the MIC was 5.5 µM in [1] (setting [17]) and 10 µM in assay [2] (setting [18]). The compound further gave a half-inhibitory concentration (IC50) in assay [3] of 7 µM.

For the compound `C[N+](C)(C)CCCCCCCCCCCC[N+](C)(C)C.[Br-].[Br-]`, the MIC in assay [1] (setting [17]) and in [2] (setting [18]) was 175 µM each time. Further, the half-inhibitory concentration (IC50) in [3] was greater than 250 µM. The inhibition entry in assay [4] and in assay [5] was “inactive” throughout. Also, the Activity in [6], in assay [7], in assay [8], in assay [9] and in [10] was 0% throughout.

As to `CCCC[N+](CCCC)(CCCC)CCCCCCCCCCCC[N+](CCCC)(CCCC)CCCC.[Cl-].[Cl-]`, the minimal inhibitory concentration (MIC) in assay [11] amounted to 22 µM; in assay [12], 5.5 µM; in assay [13], 2.8 µM; in [1], 2.2 µM; in assay [2], 5.5 µM; in assay [14] it was 11 µM. In addition, the MIC in [15] and in [16] was 5.5 µM each time. The compound also displayed a concentration for half-maximal inhibition (IC50) in [3] of 10 µM. For the same compound, the Activity came out at 100% in assay [6]; 5% in assay [7]; 0% in assay [8]; 0% in [9]; 0% in assay [10].

`C[C@@H]1[C@H](O)[C@@H](C)/C=C/C=C/C=C/C=C/C=C/C=C/C=C/[C@H](O[C@@H]2O[C@H](C)[C@@H](O)[C@H](N)[C@@H]2O)C[C@@H]2O[C@](O)(C[C@@H](O)C[C@@H](O)[C@H](O)CC[C@@H](O)C[C@@H](O)CC(=O)O[C@H]1C)C[C@H](O)[C@H]2C(=O)O` [AMPHOTERICIN B]: the MIC in assay [11] came out at 0.54 µM (≈ 0.499 µg/mL); in assay [12], 4.3 µM (≈ 3.97 µg/mL); in assay [13], 0.54 µM (≈ 0.499 µg/mL); in assay [1] (setting [17]) it was 0.54 µM (≈ 0.499 µg/mL); in [2] (setting [18]), 0.54 µM (≈ 0.499 µg/mL); in assay [14], 0.54 µM (≈ 0.499 µg/mL). Besides, the MIC stood at 1.1 µM (≈ 1.02 µg/mL) in [15] and 0.27 µM (≈ 0.25 µg/mL) in [16].

Take `CCCCC[N+](CCCCC)(CCCCC)CCCCCCCCCCCC[N+](CCCCC)(CCCCC)CCCCC.[Br-].[Br-]`: the MIC in assay [1] (setting [17]) and in assay [2] (setting [18]) was 5.5 µM throughout. Further, in assay [3], half-maximal inhibition (IC50) required 3.5 µM. In [4], this compound came in with an inhibition of 90%. For the same compound, the Activity in assay [6] is reported as 100%; in assay [7], 5%; in assay [8] it was 0%; in assay [9], 0%; in assay [10] it was 0%. The inhibition result in [5] was “inactive”.

Turning to `CCCC[P+](CCCC)(CCCC)CCCCCCCCCCCC[P+](CCCC)(CCCC)CCCC.[Br-].[Br-]`, the figures for the minimum inhibitory concentration (MIC) in [1] (setting [17]) and in assay [2] (setting [18]) were 2.5 µM and 8.8 µM, respectively. For the same compound, in assay [3], the half-maximal inhibitory concentration (IC50) was greater than 25 µM. The Activity is 15% in [6]; 0% in [7]; 0% in [8]; 0% in [9]; 0% in assay [10].

For `C[N+]1(CCCCCCCCCCCC[N+]2(C)CCOCC2)CCOCC1`, the minimum inhibitory concentration (MIC) in assay [1] (setting [17]) is 44 µM; in assay [2] (setting [18]), 88 µM. The compound also yielded an IC50 in assay [3] greater than 250 µM.

Turning to `CC[N+](CC)(CC)CCCCCCCCCCCC[N+](CC)(CC)CC`, the MIC in assay [1] (setting [17]) was found to be 11 µM; in assay [2] (setting [18]), 22 µM. In assay [3], this compound displayed a half-maximal inhibitory concentration (IC50) greater than 250 µM.

In the case of `CCCC[N+]1(CCCCCCCCCCCC[N+]2(CCCC)CCCC2)CCCC1.[Cl-].[Cl-]`, the MIC in [1] (setting [17]) and in [2] (setting [18]) was 88 µM in each case. The same compound registered an IC50 in assay [3] greater than 250 µM. Moreover, the Activity in [6], in [7], in assay [8], in assay [9] and in assay [10] was 0% in each case.

Regarding `C(CCCCCC[N+]12CCC(CC1)CC2)CCCCC[N+]12CCC(CC1)CC2`, the figures for the minimum inhibitory concentration (MIC) in assay [1] (setting [17]) and in assay [2] (setting [18]) were 350 µM and no less than 350 µM, respectively. Moreover, in assay [3], the half-inhibitory concentration (IC50) is greater than 250 µM.

As for `CCCC[N+](CCCC)(CCCC)CCCCCCCCCCCC[N+](CCCC)(CCCC)CCCC` [listing 1 of 2 here], the inhibition in assay [4] was found to be 90%. Besides, the inhibition result in [5] is “inactive”.

In the case of `CCCC[N+](CCCC)(CCCC)CCCCCCCCCCCC[N+](CCCC)(CCCC)CCCC` [listing 2 of 2 here], the MIC amounted to 2.2 µM in [1] (setting [17]) and 5.5 µM in assay [2] (setting [18]).

For the origin of these results see ChEMBL document CHEMBL1148608, “Correlation of antifungal activity with fungal phospholipase inhibition using a series of bisquaternary ammonium salts” (J Med Chem, 2006).
